System: MS2 coat protein
Assay: apparent Kd, MS2 coat protein; higher = weaker binding; RNA-MaP array; FMN 200 µM where present
Procedure, shortened: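 In 100 mM Tris-HCl pH 7.5, 80 mM KCl, 4 mM MgCl2, BSA, DTT, yeast tRNA and Tween-20, SNAP-549-labelled MS2 coat protein was titrated from 0.7 or 1.5 nM, doubling to 3 µM, over designs transcribed by stalled E. coli RNA polymerase on Illumina sequencing-chip clusters. This was done first without ligand, then with ligand held constant. After green signal was normalised to red-channel RNA signal and control-cluster median Fmax, the apparent Kd was taken as the median of filtered per-cluster binding-curve fits.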

[1] = designed as: ON switch for flavin mononucleotide, no ligand
[2] = ligand present: flavin mononucleotide, designed as: ON switch for flavin mononucleotide
[3] = designed as: OFF switch for flavin mononucleotide, no ligand
[4] = ligand present: flavin mononucleotide, designed as: OFF switch for flavin mononucleotide

Sequence	apparent Kd [1] [nM]	apparent Kd [2] [nM]	apparent Kd [3] [nM]	apparent Kd [4] [nM]
CUGAAGAUAUCAGGAUAUCUAUUUCCUACAUGAGGAUCACCCAUGUAGGUGAUCAGCCGAGUAAAGGAGAAGGGAUAUCUUUAG	27.1	10.1	–	–
AAUAAACUCACAGGAUAUAGCAGAGGUCGCGUAAACUUACAGGCGACUAUGCUAGAAGGGUGACCACAUGAGGAUCACCCAUGU	836	161	–	–
AACCUAAAACAGAAGGCCAAAUACAUGAGGAUCACCCAUGUCGAAUCAUGGAGGAUAUGUUGUUAUUUACUCGCAGAUGAGUGC	77.6	8.18	–	–
CUAGUACAUGAGGAUCACCCAUGUCAGGAUAUUGGAUAUGACAUGGAAAACAUGUUUACAAGAAGGGACUAUAG	–	–	285	290
GAGUACAUCGGAGGAUAUCAUGUAAAUACAUGAGGAUCACCCAUGUCGAUGGAGACAUCGGAGAUUGAGAAGGCCGAUGUACCG	180	8.63	–	–
UGGAGGUCAGGAUAUGCAUGGCGGGACUUGCGUCGUGGCGUGCAGAAGGGACAUGAGGAUCACCCAUGUGGAGG	–	–	124	121
UUCAGACAUGAGGAUCACCCAUGUGAGGAUAUGAUGCGAUCGUCGAAAGACGAUAGCAUCAGAAGGUACAAAUG	–	–	63	66.6
UGUUUGUGACAGAAGGGCAUUUACAUGAGGAUCACCCAUGUUCAUCAUUGCAGGAUAUGUAUUUCAUGAGGAUCACCUAUGCUC	201	71.1	–	–
UUGAUUAUACAAGGAUAUCAAUUGUAAUUAAGACUUACAUGAGGAUCACCCAUGUUAAUAUUUUAUGAGAAGGUGUAUUUUCAG	38.3	25.7	–	–
CUGAGGUCAGGAUAUGCAUGGCGGGACUUGCGUCGUGGCGUGGAGAAGGGACAUGAGGAUCACCCAUGUGGAGC	–	–	59.8	57
GGUCCACAUGAGGAUCACCCAUGUUAGGAUAUCUCGCCCGAGUCCAUAUGGGCCGGGCAGAGAAGGAAUGUGAA	–	–	21	22.6
GCAGCGCCUGACAUGAGGAUCACCCAUGUUAGAUUGUUAAGUCAGGAUAUAGUCUAGAAACUAGACUAGAAGGGAUAUGCUGCU	15	8.03	–	–
UUAUUAAGUGUGAGGAUAUGCUGGUCCUUGGAUCAGCAGAAGGCACAUGAGGAUCACCCAUGUACUUUAUUUUA	–	–	15.4	62.2
GCACGGUAUGUAGGAUAUGCAUAGCAUUGCUAUGCAGAAGGACAUGAGGAUCACCCAUGUAUGUAUUCCAUACAUUUCCCGUGC	–	–	5.73	5.74
AAAUAAAACGAUCGGCGAUCCAAACAUGAGGAUCACCCAUGUAGAAGGCACUCUACAUAGUAGAGUGAGGAUAUACGAGAUCGA	–	–	22.1	584
CAGGUAGACUGAGGAUAUACAAUAAAGACCUAGUCUAUCUAGGUCUUCACAUGAGGAUCACCCAUGUAGAAGGCAGUCUGCCUG	–	–	19.1	38.5
AGUGAGGGAGGAUAUACGUUGGUAUCACUGCAUUCGUCGUCACAUGAGGAUCACCCAUGUAGAAGGCCCGAGAG	–	–	28.8	79.1
AGUCAUGUCCGAGGAUAUGAUGCCGGUUUCUGCAAGCCAACGCGCCCGGCCUCAGAAGGCGGACAUGAGGAUCACCCAUGUAUC	–	–	64.9	12.2
UGGGAGUCAGGAUAUACGAACAUGUCGCCAGAUGUCAAGGUACAUGAGGAUCACCCAUGUAGAAGGGACUAGAA	–	–	39.4	42.1
ACAUGAGGAUCACCCAUGUUAUCCGGGACUUCAAUUGUUUCUAGAAGGCUGUUUACUUGUUAGUCAGAGGAUAUAGAAUCAAAU	–	–	10.7	11.4
UGGGUUGUUGAGGAUAUCCCGACCGUCUGGUCGGGAGAAGGCAAUACAUGAGGAUCACCCAUGUCACACUUUUC	–	–	32.2	66.5
AUUUCGUUAGCAGGAUAUGGACAGGCCUGUCCGUAUUGAGACAGUAACAUGAGGAUCACCCAUGUCCAGAAGGGCUCGAAGUAU	–	–	30.2	43.9
GCCUGGACAGAGAAGGGCUACUCCAACCACAUGAGGAUCACCCAUGUUAGCAGGAUAUCUGGCAGGGCAUCCUCAAUUAUUAAA	91.6	19.8	–	–
GCUUCGGCUGUGAGGAUAUCGGGCCCGAAAGGGCCCGAGAAGGCACAUGAGGAUCACCCAUGUAAGGUUGAAGU	–	–	18.8	15.4

Sequence	apparent Kd [1] [nM]	apparent Kd [2] [nM]	apparent Kd [3] [nM]	apparent Kd [4] [nM]
CUAAAUCAUGUAGGAUAUGCGUGGCGAAGCUAUGCAGAAGGACAUGAGGAUCACCCAUGUUUUUCCGUCUGCGUACAGACGGAA	–	–	259	260
CUCAUGUGAGGAUAUCAGUAGUAAAAAAAUAAAAUUACUACUGAGAAGGCACAUGAGGAUCACCCAUGUGCCUU	–	–	15.6	12.9
CAUGACAAAGGAUAUACAUGAGGAUCACCCAUGUGGUCAUGGAAGUACGUGUUCUCACGUAGAAGGUUGCAGGG	–	–	12.8	24.9
UGACGGAGCUGAGGAUAUUACAUGAGGAUCACCCAUGUAAGUCUCCAGGAAACUGGAGACAAAUGUAAGAAGGCAGCUCCGUCA	–	–	18.7	27.9
AGUAAGAUGCAGAAGGUGUCAGCGAGAGCUGCGACAUGAGGAUCACCCAUGUACAAGUGAGUGUACAAGGAUAUGCAUCUUACA	192	24	–	–
GUAAAACAAACUAACAUGAGGAUCACCCAUGUGAGGAGGCUCAGAAGGGCGUGGAAAAUUUCCUCGCAGGAUAUGAACCUCAUU	70.8	9.66	–	–
CUUAUGUGAGGAUAUGUACAGAAAAAACUGGGUGUAACUGUACAGAAGGCACAUGAGGAUCACCCAUGUGUAUU	–	–	98.5	34.1
CGUUGGUCAGGAUAUGGUGGGCUGGUGAGAGGGCCGGGUGGCUAGAAGGGACAUGAGGAUCACCCAUGUACGGC	–	–	40.4	28.2
CGGAUUAUGUGAGGAUAUAAUCGUUUCCAUUGAUUAGAAGGCACAUGAGGAUCACCCAUGUGGCAUGUAAAGCCAUGUGACGCG	–	–	108	109
AAUAUAAGAGCUGGUAAAUAACUCACAUGAGGAUCACCCAUGUAGGAUAUCAGCACGAUAAGUGCUGAGAAGGACAUCCAGCUC	–	–	15.4	16.2
CAGCGAAAGUAGAAGGCAGUACUGAUACAGUACUGAGGAUAUACAUGAGGAUCACCCAUGUUCUUCAGCUGGAAAUAAAUAAAA	–	–	8.02	124
GUGCGGUCAGGAUAUGCAUGGCGGGACUUGCGUCGUGGCGUGGAGAAGGGACAUGAGGAUCACCCAUGUGGAGG	–	–	107	84.9
AUUUCGUCAGGAUAUCCUAGUAAUUGUUUCAUAUUUUCAUAGGAGAAGGGACAUGAGGAUCACCCAUGUUUGUC	–	–	25.5	24.5
UAUUAGCUAGGAUAUACAUGAGGAUCACCCAUGUCACGGGUCCACUCAUCCUAUGCGUGUAGAAGGAGCGACCC	–	–	22.9	26.6
AAAAAACAAGGAUAUACGUAUGAGGAUUGUCUUAAUUUUUGACAUGAGGAUCACCCAUGUAGAAGGUGUUAAAA	–	–	120	126
GCCUCACAUGAGGAUCACCCAUGUCAGGAUAUAGGAGGCGGUAGAAAUCCUACCGCCGCUAGAAGGGACUGGCA	–	–	42.8	90.7
AAUGGGCACCAGAAGGACAUGAGGAUCACCCAUGUAGGAUAUGGGCGUUGAAGAUGUCUGAACGAGUUGCUGGAAGGAUAUGGG	305	41	–	–
AGUAUGCAGCAGGAUAUCGAUCCGCAGUAUGAUCGAGAAGGGCUGACAUGAGGAUCACCCAUGUGCGUCCUAGG	–	–	40.1	167
AACCAGUUGGUAGGAUAUGGUGCAGUGCCCGUACCAGAAGGACCAACAUGAGGAUCACCCAUGUUGGAAAGUCAACAUUAAUGA	–	–	6.32	11.8
AGGUGUCCUGAGAAAUUUCUCCACAUGAGGAUCACCCAUGUAGAGGAUAUCGACGCUGUGCGGUUCGAGAAGGCUACACUAAUU	–	–	6.54	22.7
CUGCUGGAGCUUUGCUUUAGUCGUACAUGAGGAUCACCCAUGUAGGAUAUGGUAGGCUUCGCUUACUAGAAGGAUAGAGUGGUC	–	–	33.6	22.8
AUAUAUAAUAAGAAGGUGCCAGCGAGAGCUGCACAUGAGGAUCACCCAUGUUGUCGGUGACGACGCAAGGAUAUUAUUAUAUAU	56.8	18.5	–	–
GCUGCGUAUGCAGGAUAUACAUGAGGAUCACCCAUGUAACUCGAACUCUAAGCGGGUGCGCGCAUGUAGAAGGGCAGGCGAGCC	–	–	35.5	51.2
UUAGGAUGUGAAGGAUAUGCCGAGUUAAGCCCAGCAGAAGGUUACAUACCUUUUGAUACAUGAGGAUCACCCAUGUUCUAAGAU	41.6	28.3	–	–

— the EternaBench riboswitch data
